From the array DNA melting data of Ke et al. (doi:10.1101/2024.01.08.574731)

Tests used:
[1] = melting temperature; fluorescence melt of hairpins on a sequencing array, two-state fit, raised by 9.35 °C to match UV melts; conditions: sodium 0.088 M
Procedure, shortened: (§1)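 Cy3 fluorescence of library hairpins on a sequenced MiSeq flow cell, with annealed Cy3 and quencher oligos, was imaged in 50 mM Na-HEPES pH 8.0, 25 mM NaCl in 2.5 °C steps up to 60 °C. Signals were normalised to pre-quench Cy3 and to control variants. Melting temperature and folding enthalpy came from bootstrapped two-state fits, inverse-variance combined over four replicates. Fitted temperatures were raised by 9.35 °C to match UV melts.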

[2] = folding enthalpy; higher = less favourable; fluorescence melt of hairpins on a sequencing array, two-state fit; conditions: sodium 0.088 M
Procedure, shortened: as §1

Sequence | Tm [1] [°C] | folding enthalpy [2] [kcal/mol]
GATTCAGGAAACTGGATC (((.(((....))).))) | 41.9 | -36.7
GGCGGCGAAAGCCACGCC ((((((....)))..))) | 63.6 | -17.1
GATGCCACGAAAGTGATC (((..(((....)))))) | 20.2 | -9.92
GTAGTGACGAAAGTCTAC (((..(((....)))))) | 29.7 | -15.9
GATGACGAAAGTCCGATC ((((((....)))..))) | 26.8 | -12.8
GATCTCTCATGAGATC ((((((....)))))) | 52.3 | -44.1
GCCCACGAAAGTGCCGGC ((((((....)))..))) | 46.6 | -16.1
GATCCTGCCTAGGATC ((((((....)))))) | 54.7 | -43.7
GCTAAGCGAAAGCTCCGC ((..(((....)))..)) | 26.9 | -10.6
GATCCCGCGGGGGATC ((((((....)))))) | 59.9 | -31
GATATAGGAAACTATGTC ((.((((....)))).)) | 33.5 | -21.8
GATCCCCCTCGGGATC ((((((....)))))) | 58.2 | -34
GTTGCGGGAAACTGCGAC ((.((.(....).)).)) | 38 | -11
GTGATACGAAAGTACAC (((.(((....)))))) | 43.7 | -25.8
GATCGCGAAAGCGTCATC ((((((....)))..))) | 33.8 | -7.57
GAGACCGAAAGGTCCCTC ((((((....)))..))) | 44.6 | -11.1
GCTCAAGGAAACCTGAGC (((((.(....).))))) | 46.9 | -35.4
GATCCATTTTGGATC ((((((...)))))) | 53.6 | -33.5
GCGGGCTCGAAAGAGCGC (((..(((....)))))) | 55 | -10.2
GGGGTGGAAACACCCC ((((((....)))))) | 68.8 | -38.9
GAGGTCGGAAACGATCTC (((.(((....))).))) | 52.5 | -43.8
GATCGGGGTCCCGATC ((((((....)))))) | 61 | -39.5
GATCCCGTGCGGGATC ((((((....)))))) | 66.3 | -35.8

Sequence | Tm [1] [°C] | folding enthalpy [2] [kcal/mol]
GATCAGGGGCTGATC ((((((...)))))) | 47.5 | -27.4
GTCGCAGGAAACCGCGAC (((((.(....).))))) | 58.9 | -43.1
GGGCTAGCGAAAGCTCCC (((..(((....)))))) | 38.8 | -15.1
GCCATCGAAAGATTGGC ((((((....))).))) | 50.7 | -30.3
GCCCCGCGAAAGCTGGGC ((((.((....)).)))) | 68.8 | -39.2
GCGTGGCGAAAGCTAAGC ((.(.((....)).).)) | 58.3 | -23.3
GGCCTTACGAAAGTAGCC (((..(((....)))))) | 36.8 | -22.1
GATCGCTTGGGCGATC ((((((....)))))) | 69.1 | -27.7
GTGATCGAAAGATGACAC ((((((....)))..))) | 33.4 | -16.2
GAATCCGAAAGGAAATTC ((((((....)))..))) | 29.1 | -15.5
GAGAACGCGAAAGCGCTC (((..(((....)))))) | 39 | -12.2
GCTCGTGGAAACGTGAGC ((((..(....)..)))) | 46.2 | -21.3
GGTAACGGAAACGTTGCC ((.((((....)))).)) | 53.8 | -50.5
GGGGGAGGAAACTCTCCC (((.(((....))).))) | 52.7 | -38
GTGAGAGGAAACCCTCAC (((((.(....).))))) | 43.5 | -26.2
GATCATATAAATGATC ((((((....)))))) | 43.7 | -29.9
GTGCTAGGAAACTAACAC (((.(((....))).))) | 34.4 | -27.7
GACCCAGGAAACTGGGCC (.(((((....))))).) | 47.9 | -16.5
GCAATCCGAAAGGAGTGC (((.(((....))).))) | 61.1 | -48
GCTTTGGGAAACCAGAGC (((.(((....))).))) | 48 | -27
GCAGCCTCGAAAGAGTGC (((..(((....)))))) | 37 | -15.5
GCCTTGCGAAAGCATGGC (((.(((....))).))) | 62.1 | -44.8
ATTCCGAAAGGAAT (((((....))))) | 52.4 | -20.8

Sequence | Tm [1] [°C] | folding enthalpy [2] [kcal/mol]
GATGATGGAAACATTGTC ((..(((....)))..)) | 28.8 | -27.9
GATCTGTTTTCAGATC ((((((....)))))) | 51.4 | -49.9
CGGAACGGAAACGTACCG (((.(((....))).))) | 49.7 | -43.6
GATCGGCCCACCGATC ((((((....)))))) | 58.2 | -41.5
GATCGGGGCTCCGATC ((((((....)))))) | 59.4 | -34.5
GATGCTGCGAAAGCAATC (((..(((....)))))) | 29.3 | -9.87
GTCGTAACGAAAGTTGAC (((..(((....)))))) | 35.8 | -22.4
GGCTGTGGAAACATAGCC ((((.((....)).)))) | 53.5 | -43.4
GACCACGAAAGTGGGGTC ((((((....)))..))) | 61.2 | -13.2
GCGGTCGAAAGACGCCGC ((((((....)))..))) | 56.4 | -19.9
GCGAACCTTCGC ((((....)))) | 50.3 | -24.2
GCGACTCCGAAAGGACGC (((..(((....)))))) | 46.7 | -25.6
GCTTTGCGAAAGCTAAGC ((((.((....)).)))) | 62.7 | -28.8
GGCAGCGGAAACGCCGCC (((.(((....))).))) | 61.5 | -31.3
CGGATCCGGAAACGGCCG (((..(((....)))))) | 38.3 | -20.6
GATCTACGTCTAGATC ((((((....)))))) | 40.7 | -20.7
GCGGAGCGAAAGCAGCGC (((..((....))..))) | 58 | -17.1
GCCCCTCGAAAGAGCGGC (((.(((....))).))) | 49.8 | -33
GTCGTCCGAAAGGAAGAC (((.(((....))).))) | 55.9 | -33
GTCATCTCGAAAGAGGAC (((..(((....)))))) | 39.4 | -20.9
GGCCACACGAAAGTGGCC (((..(((....)))))) | 67.5 | -39.1
GATCCCCTGCGGGATC ((((((....)))))) | 58.2 | -33.6
GCTAGCGAAAGCTGGAGC ((((((....)))..))) | 43.2 | -14.1

Sequence | Tm [1] [°C] | folding enthalpy [2] [kcal/mol]
GATCAATACATTGATC ((((((....)))))) | 49.2 | -37.3
GGTTACGAAAGTAAAACC ((((((....)))..))) | 36.6 | -24.3
GTCAGCGAAAGCTCAGAC ((((((....)))..))) | 34.5 | -15.8
GATCGAGGAATCGATC ((((((....)))))) | 55.9 | -33.2
GTACGACGAAAGTCTTAC (((.(((....))).))) | 40.3 | -26.1
GGTCGGTCGAAAGACACC (((..(((....)))))) | 33.4 | -13.4
GATCTAGGTCTAGATC ((((((....)))))) | 46.2 | -37.1
GCTTCCGAAAGGAGGAGC ((((((....)))..))) | 39.1 | -21
GTCCGTGGAAACACGAAC ((.((((....)))).)) | 39.7 | -21
GCGAGAAATCGC ((((....)))) | 52.5 | -21.5
GGAATGGGAAACCATTTC (.(((((....))))).) | 42.2 | -34.4
TCAAGGAAACTTGA (((((....))))) | 32 | -8.95
GCATCATCGAAAGATTGC (((..(((....)))))) | 30.8 | -19.8
GCGTGACCACGC ((((....)))) | 61.3 | -21.2
GATCGCGAAAGCGGCATC ((((((....)))..))) | 32.1 | -7.52
GATCCTGGGGAGGATC ((((((....)))))) | 51 | -36.8
GGACAGCGAAAGCTCTCC (((.(((....))).))) | 38.4 | -18.3
GTTTAGCCGAAAGGCAAC (((..(((....)))))) | 33.7 | -8.63
GCTTGCGAAAGCAGCAGC ((((((....)))..))) | 46.4 | -11.4
GCTCGCTCGAAAGAGAGC (((..(((....)))))) | 48.6 | -20.8
GCTTAGCGAAAGCTTAGC (((.(((....))).))) | 51.9 | -43.1
GAAAGACGAAAGTCCTTC (((.(((....))).))) | 32.8 | -15.6
GCCCGCGAAAGCGACGGC ((((((....)))..))) | 54.9 | -22.3
